# Reference: ChEMBL document CHEMBL4196192, “MEPicides: α,β-Unsaturated Fosmidomycin Analogues as DXR Inhibitors against Malaria” (J Med Chem, 2018)
# Activity calls are given as the source filed them. The calls are words filed in the database; no cut-off is given here.
# Assays:
# Plasmodium falciparum [1] = assay: Growth inhibition of Plasmodium falciparum 3D7 asynchronous cultures by PicoGreen dye based assay; type: functional, organism-based
# Plasmodium falciparum [2] = assay: Effect on DXR protein level in Plasmodium falciparum 3D7 at 5 times growth inhibitory IC50 incubated for 10 hrs by LC-MS/MS method; type: organism-based
# HepG2 = assay: Cytotoxicity in human HepG2 cells; type: cell-based
# [3] = Half life in mouse plasma; type: ADME, cell-free
# Plasmodium falciparum [4] = assay: Growth inhibition of Plasmodium falciparum 3D7 asynchronous cultures at 0.01 to 100 uM incubated for 72 hrs in presence of excess IPP by PicoGreen dye based assay; type: functional, organism-based
# [5] = biological target: T1, 1-deoxy-D-xylulose 5-phosphate reductoisomerase, apicoplastic (Plasmodium falciparum (isolate 3D7)) (UniProt Q8IKG4); assay: Inhibition of DXR in Plasmodium falciparum 3D7 assessed as reduction in MEP levels at 5 times growth inhibitory IC50 incubated for 10 hrs by LC-MS/MS method
# T1 sequence (whole entry): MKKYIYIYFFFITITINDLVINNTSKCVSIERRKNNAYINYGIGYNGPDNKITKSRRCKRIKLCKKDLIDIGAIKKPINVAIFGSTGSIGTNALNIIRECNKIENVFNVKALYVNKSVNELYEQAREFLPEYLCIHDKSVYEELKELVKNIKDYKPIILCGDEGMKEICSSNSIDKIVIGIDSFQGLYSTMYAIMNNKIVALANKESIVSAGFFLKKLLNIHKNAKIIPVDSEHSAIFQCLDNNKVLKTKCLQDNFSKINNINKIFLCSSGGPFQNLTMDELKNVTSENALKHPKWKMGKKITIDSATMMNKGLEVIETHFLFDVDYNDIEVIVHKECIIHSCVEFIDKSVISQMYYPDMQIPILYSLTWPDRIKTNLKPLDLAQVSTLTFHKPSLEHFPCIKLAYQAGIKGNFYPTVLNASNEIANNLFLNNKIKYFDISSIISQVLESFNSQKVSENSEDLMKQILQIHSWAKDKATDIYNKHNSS
# [6] = biological target: T1, 1-deoxy-D-xylulose 5-phosphate reductoisomerase, apicoplastic (Plasmodium falciparum (isolate 3D7)); assay: Inhibition of DXR in Plasmodium falciparum 3D7 assessed as reduction in CDP-ME levels at 5 times growth inhibitory IC50 incubated for 10 hrs by LC-MS/MS method
# [7] = biological target: T1, 1-deoxy-D-xylulose 5-phosphate reductoisomerase, apicoplastic (Plasmodium falciparum (isolate 3D7)); assay: Inhibition of DXR in Plasmodium falciparum 3D7 assessed as reduction in MEcPP levels at 5 times growth inhibitory IC50 incubated for 10 hrs by LC-MS/MS method
# Plasmodium falciparum [8] = assay: Growth inhibition of Plasmodium falciparum containing had1 mutation expressing GFP-HAD1 by PicoGreen dye based assay; type: functional, organism-based
# Plasmodium berghei [9] = assay: (§1) Antimalarial activity against luciferase-expressing Plasmodium berghei ANKA infected in Swiss Webster mouse assessed as reduction in parasitemia by measuring reduction in luciferin signal intensity at 20 mg/kg, ip administered daily for 5 days starting from 2 days post infection by luciferase-luciferin based reporter assay relative to untreated control; type: functional
# Plasmodium berghei [10] = assay: as §1, with “50” for “20”; type: functional, organism-based
# Mus musculus [11] = assay: Toxicity in luciferase-expressing Plasmodium berghei ANKA infected Swiss Webster mouse assessed as induction of adverse events at 20 mg/kg, ip administered daily for 5 days starting from 2 days post infection; type: organism-based; details: in vivo
# Summary of the method: (§2)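 Female Swiss Webster mice (25–30 g) infected ip with 10^3 luciferase-expressing P. berghei, then given ip doses daily for 5 days from day 2 in 2% methylcellulose/0.5% Tween 80 vehicle, groups of five; mice observed for adverse effects over the dosing period.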
# Mus musculus [12] = assay: Toxicity in luciferase-expressing Plasmodium berghei ANKA infected Swiss Webster mouse assessed as induction of adverse events at 50 mg/kg, ip administered daily for 5 days starting from 2 days post infection; type: organism-based; details: in vivo; summary of the method: as §2
# [13] = biological target: T1, 1-deoxy-D-xylulose 5-phosphate reductoisomerase, apicoplastic (Plasmodium falciparum (isolate 3D7)); assay: Inhibition of Plasmodium falciparum DXR assessed as remaining enzyme activity by measuring NADPH oxidation at 100 uM in presence of DOXP by UV-visible spectrophotometry
# Summary of the method: (§3)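 Recombinant P. falciparum DXR (0.86 μM) in 100 mM Tris pH 7.8, 25 mM MgCl2, 150 μM NADPH, at 37 °C; inhibitor at a single 100 μM; reaction started with 144 μM DOXP; NADPH oxidation followed at 340 nm by UV-vis spectrophotometry; percent remaining activity; duplicate.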
# [14] = biological target: T1, 1-deoxy-D-xylulose 5-phosphate reductoisomerase, apicoplastic (Plasmodium falciparum (isolate 3D7)); assay: Inhibition of Plasmodium falciparum DXR assessed as reduction in NADPH oxidation at 100 uM in presence of DOXP by UV-visible spectrophotometry; summary of the method: as §3
# [15] = Selectivity index, ratio of IC50 for cytotoxicity in human HepG2 cells to IC50 for growth inhibition of Plasmodium falciparum 3D7 asynchronous cultures; type: toxicity, cell-based; details: read-out: Ratio IC50
# [16] = Half life in mouse liver microsomes; type: ADME, microsome
# Plasmodium falciparum [17] = assay: Resistance index, ratio of IC50 for Plasmodium falciparum containing had1 mutation to IC50 for growth inhibition of wild type Plasmodium falciparum 3D7 asynchronous cultures; type: functional
# Plasmodium falciparum [18] = assay: Growth inhibition of Plasmodium falciparum; type: functional, organism-based
# [19] = biological target: T2, 1-deoxy-D-xylulose 5-phosphate reductoisomerase, apicoplastic (Plasmodium falciparum (isolate 3D7), UniProt Q8IKG4); assay: Inhibition of Plasmodium falciparum DXR
# T2 sequence (Q8IKG4 whole entry): T1 sequence (whole entry)
# Summary of the method: (§4)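 Recombinant P. falciparum DXR (0.86 μM) in 100 mM Tris pH 7.8, 25 mM MgCl2 and 150 μM NADPH at 37 °C. Reaction started with 144 μM DOXP. NADPH oxidation followed at 340 nm by UV–visible spectrophotometry. Compounds were screened first at a single 100 μM concentration as percent remaining activity. Assays were run in duplicate.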
# [20] = biological target: T2, 1-deoxy-D-xylulose 5-phosphate reductoisomerase, apicoplastic; assay: Inhibition of Plasmodium falciparum DXR assessed as reduction in NADPH oxidation in presence of DOXP by UV-visible spectrophotometry; summary of the method: as §4
# Plasmodium berghei [21] = assay: Antimalarial activity against luciferase-expressing Plasmodium berghei ANKA infected in Swiss Webster mouse assessed as reduction in parasitemia at 20 mg/kg, ip administered daily for 5 days starting from 2 days post infection by luciferase-luciferin based reporter assay; type: functional, organism-based
# Plasmodium falciparum [22] = assay: Growth inhibition of Plasmodium falciparum containing had1 mutation at 0.01 to 100 uM by PicoGreen dye based assay; type: functional, organism-based
structure (smiles),measurement,setting,value
CC(C)(C)C(=O)OCOP(=O)(/C=C/CN(O)C=O)OCOC(=O)C(C)(C)C,IC50,Plasmodium falciparum [1],13 nM
same,Activity,Plasmodium falciparum [2],Non-Toxic
same,IC50,HepG2,> 50000 nM
same,t1/2,[3],< 0.083 h
same,growth inhibition (GI),Plasmodium falciparum [4],inactive
same,inhibition,[5],Active
same,inhibition,[6],Active
same,inhibition,[7],Active
same,growth inhibition (GI),Plasmodium falciparum [8],Active
same,log(activity),Plasmodium berghei [9],3
same,Activity,Plasmodium berghei [10],Active
same,Activity,Mus musculus [11],Non-Toxic
same,Activity,Mus musculus [12],Non-Toxic
CC(=O)N(C/C=C/P(=O)(O)O)OCc1ccc2ccccc2c1,Activity,[13],25%
same,inhibition,[14],> 75%
same,IC50,Plasmodium falciparum [1],26100 nM
CC(=O)N(C/C=C/P(=O)(OCOC(=O)C(C)(C)C)OCOC(=O)C(C)(C)C)OCc1ccc(-c2ccccc2)cc1,IC50,Plasmodium falciparum [1],44100 nM
O=CN(O)C/C=C/P(=O)([O-])O.[Na+],inhibition,[14],> 75%
same,IC50,Plasmodium falciparum [1],19 nM
same,IC50,HepG2,> 50000 nM
same,selectivity ratio,[15],2630
same,t1/2,[16],> 1 h
same,t1/2,[3],> 2 h
same,growth inhibition (GI),Plasmodium falciparum [4],inactive
same,Ratio IC50,Plasmodium falciparum [17],3.4
same,growth inhibition (GI),Plasmodium falciparum [8],Active
O=CN(O)CCCP(=O)(O)O [FOSMIDOMYCIN SODIUM],IC50,Plasmodium falciparum [18],90 to 350 nM
same,inhibition,[14],> 75%
same,IC50,Plasmodium falciparum [1],1090 nM
COC(=O)N(O)C/C=C/P(=O)(O)O,inhibition,[14],> 75%
same,IC50,Plasmodium falciparum [1],28600 nM
C[C@@H]1CC[C@H]2[C@@H](C)C(=O)O[C@@H]3O[C@@]4(C)CC[C@@H]1[C@]32OO4 [ARTEMISININ],IC50,Plasmodium falciparum [1],10.4 nM
CC(=O)N(O)CCCP(=O)(O)O,IC50,[19],24 nM
same,IC50,Plasmodium falciparum [18],90 to 350 nM
same,IC50,[20],23 nM
same,inhibition,[14],> 75%
same,IC50,Plasmodium falciparum [1],511 nM
CC(=O)N(C/C=C/P(=O)(OCOC(=O)C(C)(C)C)OCOC(=O)C(C)(C)C)OCc1ccc2ccccc2c1,IC50,Plasmodium falciparum [1],50500 nM
CC(=O)N(C/C=C/P(=O)(OCOC(=O)C(C)(C)C)OCOC(=O)C(C)(C)C)OCc1ccc(C(C)C)cc1,IC50,Plasmodium falciparum [1],55200 nM
CC(=O)N(CCCP(=O)(OCOC(=O)C(C)(C)C)OCOC(=O)C(C)(C)C)OCc1ccc2ccccc2c1,IC50,Plasmodium falciparum [18],33200 nM
CC(C)(C)C(=O)OCOP(=O)(/C=C/CN(O)C(=O)C(F)(F)F)OCOC(=O)C(C)(C)C,IC50,Plasmodium falciparum [1],14300 nM
CCN(CC)CCCC(C)Nc1ccnc2cc(Cl)ccc12 (configuration not stated),Activity,Plasmodium berghei [21],Active
COC(=O)N(O)C/C=C/P(=O)(OCOC(=O)C(C)(C)C)OCOC(=O)C(C)(C)C,IC50,Plasmodium falciparum [1],23700 nM
CC(=O)N(C/C=C/P(=O)(O)O)OCc1ccc(C(C)C)cc1,inhibition,[14],> 75%
same,IC50,Plasmodium falciparum [1],1100 nM
same,growth inhibition (GI),Plasmodium falciparum [22],inactive
CC(=O)N(O)C/C=C/P(=O)(OCOC(=O)C(C)(C)C)OCOC(=O)C(C)(C)C,IC50,Plasmodium falciparum [1],18 nM
O=C(N(O)C/C=C/P(=O)(O)O)C(F)(F)F,Activity,[13],37%
same,inhibition,[14],> 75%
same,IC50,Plasmodium falciparum [1],113000 nM
CC(=O)N(C/C=C/P(=O)(O)O)OC(C)c1ccccc1 (configuration not stated),inhibition,[14],> 75%
same,IC50,Plasmodium falciparum [1],1200 nM
CC(=O)N(O)C/C=C/P(=O)(O)O,IC50,[20],206 nM
same,inhibition,[14],> 75%
same,IC50,Plasmodium falciparum [1],202 nM
CC(=O)N(C/C=C/P(=O)(O)O)OCc1ccc(-c2ccccc2)cc1,inhibition,[14],> 75%
same,IC50,Plasmodium falciparum [1],2300 nM
